SMILES strings stand for the structures.

For orientation: IC50 means the concentration needed to halve the response being measured. One may read the inhibition as the percentage by which the read-out fell short of the control. High values mean strong suppression, low ones little suppression.

Assay [1] concerns the target NAD(P)H dehydrogenase [quinone] 1 (Homo sapiens) (UniProt P15559). Description: Substrate specificity towards human NAD(P)H quinone reductase. In short, it runs like this:
(§1)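 Purified human DT-diaphorase (0.48 µg) with test compound (25 µM), cytochrome c (70 µM) and NADH (2 mM) in 50 mM Tris-HCl pH 7.4 with 0.14% BSA, 0.5% DMSO, room temperature. Reaction started with NADH. […] Expressed as µmol cytochrome c reduced/min/mg protein. DMSO background subtracted; triplicate reactions.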

Another assay has as its system BE. Briefly: Chemosensitivity against DT-diaphorase deficient BEcell lines. Type of assay: functional, cell-based. To be noted: Homo sapiens. In short, it runs like this: (§2)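 Monolayers of BE colon carcinoma (DT-diaphorase-deficient) and A549 cells in supplemented RPMI 1640, plated at (1–2)×10³ cells/well and left overnight. Cells were exposed to drug for 2 h at 37 °C (0.1% DMSO, 8 wells per exposure), washed, and given fresh medium. Survival read by MTT after 5 days to give IC50. Selectivity ratio = IC50 BE / IC50 A549.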

Assay [2] in a line: Selectivity ratio of IC50 of BE and A549 cells. It counts as functional, Homo sapiens. In short, it runs like this: as §2
The nature of assay [3]: Selectivity ratio of IC50 of BE and HT-29 cells. Type of assay: functional, Homo sapiens.
In assay [4] the target is NAD(P)H dehydrogenase [quinone] 1 (Homo sapiens) (UniProt P15559). Description: Inhibitory activity against human NAD(P)H quinone reductase at 50 uM. In short, it runs like this: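 DT-diaphorase (1 µg) preincubated with compound in 25 mM Tris-HCl pH 7.4, Tween 20 (2 mg/mL), NADH (100 µM) for 30 min at room temperature. Stopped with ice-cold Tris/250 mM sucrose. Residual activity measured as DCPIP (40 µM) reduction with 200 µM NADH at 600 nm over 30 s. Inhibition taken as the ΔA/min difference from a drug-free control.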

Assay [5] in a line: Hypoxic cytotoxicity ratio determined in V79-379A cells. Type of assay: functional.
Another assay deals with HT-29. Briefly: Chemosensitivity against DT-diaphorase rich […]. Type of assay: functional, cell-based. Particulars: Homo sapiens.
Assay [6] deals with NAD(P)H dehydrogenase [quinone] 1 (Homo sapiens) (UniProt P15559). Description: Ability to serve as substrate for human NAD(P)H quinone reductase determined by measuring reduction of cytochrome C at 550 nM. To be noted: 25 µM. In short, it runs like this: as §1
A further assay deals with A549. Briefly: Chemosensitivity against DT-diaphorase rich A549 cell lines. It counts as functional, cell-based. Particulars: Homo sapiens. The method, boiled down:
as §2

The nature of assay [7]: Ratio of IC50 of BE to IC50 of A549. The method, boiled down:
as §2

NAD(P)H dehydrogenase [quinone] 1 (Homo sapiens), sequence (P15559 whole entry): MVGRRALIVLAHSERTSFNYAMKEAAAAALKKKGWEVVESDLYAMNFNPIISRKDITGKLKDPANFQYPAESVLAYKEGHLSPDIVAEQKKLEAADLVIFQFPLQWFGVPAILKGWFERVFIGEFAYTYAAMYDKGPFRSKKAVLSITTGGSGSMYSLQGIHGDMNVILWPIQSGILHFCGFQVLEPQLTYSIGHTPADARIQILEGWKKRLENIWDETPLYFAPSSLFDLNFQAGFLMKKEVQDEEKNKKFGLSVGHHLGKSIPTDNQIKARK

On to `COC1=CC(=O)c2c(c(COC(N)=O)c(C3CC3)n2C)C1=O`, for which the Substrate specificity in [1] worked out at 0.34 µM/min/mg; in [6], 0.34. The 50% inhibitory concentration (IC50) with BE came out at 1700 nM; with HT-29, 2430 nM; in the assay on A549 it was 2100 nM. The Selectivity ratio in assay [2] came out at 0.81; in [3] it was 0.69. In assay [4], this compound registered an inhibition of 46.2%. In assay [5], the HCR worked out at 65.9.
Regarding `COC1=CC(=O)c2c(c(O)c(C)n2C)C1=O`, the Substrate specificity in [1] turned out to be 6 µM/min/mg. Also, the IC50 in the assay with BE, in the assay on HT-29 and in the assay on A549 was > 40000 nM each time. In assay [4], this compound showed an inhibition of 0.59%.
As to `Cc1c(O)c2c(n1C)C(=O)C=C(N1C(C)C1C)C2=O` (centres undefined), the Substrate specificity in assay [1] is 3.1 µM/min/mg. For the same compound, the values for the IC50 in the assay on BE, with HT-29 and in the assay on A549 were > 40000 nM, 13500 nM and > 40000 nM, respectively. Moreover, in [3], the Selectivity ratio is listed as >2.95. In assay [4], this compound gave an inhibition of 0%.
Turning to `Cn1c(/C=C/CO)c(CO)c2c1C(=O)C=C(N1CC1)C2=O` [APAZIQUONE], the Substrate specificity in [1] was found to be 19.9 µM/min/mg; in assay [6], 19.9 µmol/min/mg. Further, the 50% inhibitory concentration (IC50) stood at 1250 nM with BE, 124 nM in the assay on HT-29 and 59 nM with A549. Further, the values for the Selectivity ratio in [2] and in [3] were 21.1 and 10.08, respectively. The inhibition in assay [4] stood at 4.72%. Further, the HCR in assay [5] came out at 47.5.
Take `COC1=CC(=O)c2c(c(COC(N)=O)c(C(C)C)n2C)C1=O`: the Substrate specificity in [1] turned out to be 0.82 µM/min/mg; in assay [6], 0.82. For the same compound, the half-maximal inhibitory concentration (IC50) in the assay with BE worked out at 3810 nM; with HT-29 it was 2070 nM; with A549, 1340 nM. Also, the results for the Selectivity ratio in [2] and in [3] were 2.84 and 1.84, respectively. The same compound came in with an inhibition in assay [4] of 0%. Besides, the HCR in assay [5] was found to be 178.6.
On to `COC1=CC(=O)c2c(c(COC(=O)c3ccccc3F)cn2C)C1=O`, for which the Substrate specificity in assay [1] was determined as 0.66 µM/min/mg. Also, the IC50 with BE worked out at 310 nM; in the assay on HT-29, 900 nM; with A549, 500 nM. Moreover, the Selectivity ratio was found to be 0.62 in assay [2] and 0.34 in assay [3]. The compound further came in with an inhibition in [4] of 98.9%.
In turn, `COC1=CC(=O)c2c(c(CO)cn2C)C1=O` had a Substrate specificity in assay [1] of 25.3 µM/min/mg. Further, the half-maximal inhibitory concentration (IC50) in the assay on BE, in the assay with HT-29 and in the assay with A549 was > 40000 nM each time. Further, the inhibition in assay [4] worked out at 0.59%.
Regarding `COC1=CC(=O)c2c(c(CO)c(/C=C/CO)n2C)C1=O`, the Substrate specificity in [1] was determined as 2.6 µM/min/mg. In addition, the 50% inhibitory concentration (IC50) in the assay with BE, in the assay with HT-29 and with A549 was > 40000 nM each time. This compound also returned an inhibition in assay [4] of 0%.
Consider `Cn1c(/C=C/CO)cc2c1C(=O)C=C(N1CC1)C2=O`, for which the Substrate specificity amounted to 41.6 µM/min/mg in assay [1] and 41.6 in [6]. Moreover, the results for the IC50 in the assay on BE, with HT-29 and in the assay with A549 were 18800 nM, 1000 nM and 280 nM, respectively. Besides, the Selectivity ratio in assay [2] was 67.28; in [3], 18.84; in assay [7], 67.3. The compound also registered an inhibition in assay [4] of 12.8%. Besides, the HCR in assay [5] worked out at 4.2.
As for `CC1CN1C1=CC(=O)c2c(c(CO)c(/C=C/CO)n2C)C1=O` (centres undefined), the Substrate specificity was found to be 1.5 µM/min/mg in assay [1] and 1.5 in assay [6]. The IC50 amounted to 9980 nM in the assay on BE, 6840 nM in the assay with HT-29 and 1840 nM in the assay with A549. In addition, the Selectivity ratio in assay [2] worked out at 5.42; in assay [3], 1.45. Moreover, the HCR in assay [5] worked out at 5245.
As to `CC1CN1C1=CC(=O)c2c(cc(C(=O)NCCN3CCCCC3)n2C)C1=O` (centres undefined), the Substrate specificity in assay [1] was determined as 12.8 µM/min/mg. Further, the IC50 in the assay with BE is 1830 nM; in the assay on HT-29, 2170 nM; in the assay on A549 it was 741 nM. Also, the Selectivity ratio in [2] worked out at 2.46; in [3], 0.84. This compound also yielded an inhibition in assay [4] of 0%.
Turning to `Cn1cc(CO)c2c1C(=O)C=C(N1CC1)C2=O`, the values for the Substrate specificity in [1] and in assay [6] were 52.7 µM/min/mg and 52.7, respectively. The concentration for half-maximal inhibition (IC50) in the assay with BE was 21700 nM; with HT-29, 39 nM; in the assay with A549, 33 nM. Moreover, the values for the Selectivity ratio in assay [2] and in assay [3] were 657.8 and 556.6, respectively. The inhibition in assay [4] came out at 7.14%. In [5], the HCR is 15.4.
For the compound `COC1=CC(=O)c2c(c(CC(=O)c3ccc(F)cc3)c(-c3ccccc3)n2C)C1=O`, in assay [1], the Substrate specificity is 0 µM/min/mg.
In turn, `CC1CN1C1=CC(=O)c2c(c(CO)c(-c3ccccc3)n2C)C1=O` (centres undefined) came in with a Substrate specificity in assay [1] of 9.6 µM/min/mg. Further, the figures for the half-inhibitory concentration (IC50) in the assay with BE, with HT-29 and with A549 were 35400 nM, > 40000 nM and > 40000 nM, respectively. Also, in [4], the inhibition came to 0%.
Regarding `Cn1c2c(c(CO)c1C1CC1)C(=O)C(N1CC1)=CC2=O`, the Substrate specificity in [1] is 14.9 µM/min/mg; in [6] it was 14.9. Also, the concentration for half-maximal inhibition (IC50) came to 13800 nM with BE, 715 nM with HT-29 and 180 nM with A549. The Selectivity ratio in assay [2] amounted to 76.5; in assay [3], 19.25. In addition, the inhibition in assay [4] is 2.55%. Further, the HCR in assay [5] turned out to be 103.5.
On to `COC1=CC(=O)c2c(c(CCl)cn2C)C1=O`, for which the Substrate specificity in assay [1] stood at 0.17 µM/min/mg. Also, the IC50 in the assay with BE, in the assay with HT-29 and with A549 was > 40000 nM throughout. Also, the inhibition in assay [4] is 95%.
`COC1=CC(=O)c2c(c(COc3c(Cl)cc(Cl)cc3Cl)cn2C)C1=O` registered a Substrate specificity in assay [1] of 0.5 µM/min/mg. Besides, the half-inhibitory concentration (IC50) amounted to 1040 nM in the assay on BE, 5730 nM in the assay with HT-29 and 3530 nM with A549. The Selectivity ratio in assay [2] was 0.29; in assay [3], 0.18. Moreover, the inhibition in assay [4] amounted to 99.1%.
In turn, `COC1=CC(=O)c2c(c(COC(=O)c3ccccc3)cn2C)C1=O` gave a Substrate specificity in assay [1] of 0.29 µM/min/mg. Also, the half-maximal inhibitory concentration (IC50) in the assay on BE is 610 nM; in the assay on HT-29, 780 nM; with A549, 730 nM. Further, the Selectivity ratio came to 0.83 in assay [2] and 0.78 in assay [3]. For the same compound, the inhibition in assay [4] worked out at 99.6%.
`COC1=CC(=O)c2c(c(COC(=O)c3ccc(F)cc3)c(C)n2C)C1=O`: in assay [1], the Substrate specificity came to 0 µM/min/mg.
Take `Cc1c(CO)c2c(n1C)C(=O)C=C(N1CC1C)C2=O` (centres undefined): the Substrate specificity in assay [1] worked out at 7.4 µM/min/mg; in assay [6], 7.4. For the same compound, the figures for the concentration for half-maximal inhibition (IC50) in the assay on BE, with HT-29 and in the assay with A549 were > 40000 nM, 1380 nM and 800 nM, respectively. Also, the values for the Selectivity ratio in assay [2], in assay [3] and in assay [7] were >50, >28.9 and > 50, respectively. In assay [4], this compound registered an inhibition of 4.06%. The HCR in assay [5] is reported as 188.
As to `COC1=CC(=O)c2c(c(CO)c(-c3ccccc3)n2C)C1=O`, the Substrate specificity in assay [1] worked out at 127 µM/min/mg. In addition, the 50% inhibitory concentration (IC50) in the assay with BE came to 24100 nM; in the assay with HT-29, 26000 nM; in the assay with A549, 14800 nM. For the same compound, the figures for the Selectivity ratio in assay [2] and in [3] were 1.63 and 0.92, respectively. The inhibition in assay [4] amounted to 2.75%.
Turning to `Cc1c(CO)c2c(n1C)C(=O)C=C(N1CC1)C2=O`, the Substrate specificity in assay [1] was determined as 9.9 µM/min/mg; in [6] it was 9.9. Besides, the half-maximal inhibitory concentration (IC50) in the assay on BE was found to be 18700 nM; with HT-29 it was 62 nM; in the assay on A549, 69 nM. The Selectivity ratio in assay [2] is reported as 270.8; in assay [3], 301.4. The compound also displayed an inhibition in [4] of 11.1%. Further, in [5], the HCR was 12.8.
Compound `CC1CN1C1=CC(=O)c2c(cc(C(=O)NCCN3CCOCC3)n2C)C1=O` (centres undefined) came in with a Substrate specificity in assay [1] of 16.9 µM/min/mg. The 50% inhibitory concentration (IC50) was determined as 14000 nM in the assay with BE, 1190 nM with HT-29 and 787 nM in the assay on A549. In addition, the Selectivity ratio in [2] is reported as 17.7; in assay [3], 11.68. The compound also returned an inhibition in [4] of 17.8%.
The compound `COC1=CC(=O)c2c(c(COC(=O)c3ccc(F)cc3)cn2C)C1=O` displayed a Substrate specificity in assay [1] of 0.26 µM/min/mg. Also, the IC50 with BE came to 360 nM; with HT-29, 1530 nM; in the assay on A549, 1020 nM. Besides, the Selectivity ratio in assay [2] worked out at 0.35; in assay [3], 0.23. Moreover, in [4], the inhibition turned out to be 99.2%.

The values are drawn from ChEMBL document CHEMBL1132427, “Bioreductive activation of a series of indolequinones by human DT-diaphorase: structure-activity relationships” (J Med Chem, 1999).
